Values joined by “and” are separate entries in the source; they are usually repeats but may differ in a detail not shown here. Equal entries are not always repeated.
How the values were obtained:
Format in all cases: toxicity, cell-based
[1] = tested on: Fibroblast; assay: Multiplex assay against human fibroblast; conditions: number of replicates 2
Outline: (§1)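 Cells were classed with CellPathfinder machine-learning gating, first as Hoechst high-intensity objects or normal cells, then (normal cells) as healthy, pyknosed or fragmented nuclei, and finally (pyknosed cells) as mitotic or apoptotic. Staining of live cells at seeding used Hoechst33342, BioTracker Green Microtubule Cytoskeleton Dye, MitoTracker Red and Annexin V Alexa Fluor 680, with imaging on a CQ1 microscope at 37°C and 5% CO2 after compound addition. Tubulin, mitochondrial-mass and membrane-permeability phenotypes are per cents of healthy-nucleus cells.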

[2] = tested on: HEK-293T; assay: Multiplex assay against HEK293T; conditions: human, number of replicates 2; outline: as §1
[3] = tested on: U2OS; assay: Multiplex assay against U2OS; conditions: human, number of replicates 2; outline: as §1
[4] = 12 h, 1 µM, compound concentration 1 uM
[5] = 12 h, 10 µM, compound concentration 10 uM
[6] = 24 h, 1 µM, compound concentration 1 uM
[7] = 24 h, 10 µM, compound concentration 10 uM
[8] = 48 h, 1 µM, compound concentration 1 uM
[9] = 48 h, 10 µM, compound concentration 10 uM

Structure (SMILES): C[C@H](N)Cn1ccc2cc(F)c(Cl)cc21.O=C(O)/C=C/C(=O)O
- Population Apoptotic (%) [1, 4]: 44% and 40%
- Population Fragmented Nuclei (%) [1, 4]: 14%
- Population Healthy Nuclei (%) [1, 4]: 74% and 61%
- Population Hoechst High Intensity Objects (%) [1, 4]: 0%
- Population Membrane Permeable-Phenotype (%) [1, 4]: 5% and 6%
- Population Mitochondria Different-Phenotype (%) [1, 4]: 0% and 1%
- Population Mitotic Cells (%) [1, 4]: 55% and 60%
- Population Normal (%) [1, 4]: 100%
- Population Pyknosed Nuclei (%) [1, 4]: 11% and 24%
- Population Tubulin-Different-Phenotype (%) [1, 4]: 14% and 11%
- Total Cell Count [1, 4]: 252 and 208
- Population Apoptotic (%) [1, 5]: 45% and 37%
- Population Fragmented Nuclei (%) [1, 5]: 14% and 22%
- Population Healthy Nuclei (%) [1, 5]: 69% and 58%
- Population Hoechst High Intensity Objects (%) [1, 5]: 0%
- Population Membrane Permeable-Phenotype (%) [1, 5]: 11% and 12%
- Population Mitochondria Different-Phenotype (%) [1, 5]: 3% and 6%
- Population Mitotic Cells (%) [1, 5]: 54% and 62%
- Population Normal (%) [1, 5]: 100%
- Population Pyknosed Nuclei (%) [1, 5]: 16% and 19%
- Population Tubulin-Different-Phenotype (%) [1, 5]: 24% and 26%
- Total Cell Count [1, 5]: 189 and 184
- Population Apoptotic (%) [1, 6]: 42% and 68%
- Population Healthy Nuclei (%) [1, 6]: 25% and 72%
- Population Hoechst High Intensity Objects (%) [1, 6]: 1% and 0%
- Population Mitochondria Different-Phenotype (%) [1, 6]: 2% and 1%
- Population Mitotic Cells (%) [1, 6]: 57% and 31%
- Population Normal (%) [1, 6]: 98% and 99%
- Population Pyknosed Nuclei (%) [1, 6]: 23% and 11%
- Total Cell Count [1, 6]: 149 and 256
- Population Apoptotic (%) [1, 7]: 53% and 51%
- Population Fragmented Nuclei (%) [1, 7]: 24% and 28%
- Population Healthy Nuclei (%) [1, 7]: 63% and 56%
- Population Hoechst High Intensity Objects (%) [1, 7]: 0%
- Population Membrane Permeable-Phenotype (%) [1, 7]: 4% and 7%
- Population Mitochondria Different-Phenotype (%) [1, 7]: 0% and 5%
- Population Mitotic Cells (%) [1, 7]: 46% and 48%
- Population Normal (%) [1, 7]: 99% and 100%
- Population Pyknosed Nuclei (%) [1, 7]: 12% and 14%
- Population Tubulin-Different-Phenotype (%) [1, 7]: 23% and 28%
- Total Cell Count [1, 7]: 208
- Population Apoptotic (%) [1, 8]: 65% and 56%
- Population Fragmented Nuclei (%) [1, 8]: 18% and 21%
- Population Healthy Nuclei (%) [1, 8]: 67% and 59%
- Population Hoechst High Intensity Objects (%) [1, 8]: 0%
- Population Membrane Permeable-Phenotype (%) [1, 8]: 4% and 5%
- Population Mitochondria Different-Phenotype (%) [1, 8]: 0% and 1%
- Population Mitotic Cells (%) [1, 8]: 34% and 43%
- Population Normal (%) [1, 8]: 100% and 99%
- Population Pyknosed Nuclei (%) [1, 8]: 13% and 18%
- Population Tubulin-Different-Phenotype (%) [1, 8]: 7% and 9%
- Total Cell Count [1, 8]: 258 and 233
- Population Apoptotic (%) [1, 9]: 60% and 65%
- Population Fragmented Nuclei (%) [1, 9]: 33% and 30%
- Population Healthy Nuclei (%) [1, 9]: 58% and 60%
- Population Hoechst High Intensity Objects (%) [1, 9]: 0%
- Population Membrane Permeable-Phenotype (%) [1, 9]: 4% and 6%
- Population Mitochondria Different-Phenotype (%) [1, 9]: 0% and 1%
- Population Mitotic Cells (%) [1, 9]: 40% and 35%
- Population Normal (%) [1, 9]: 99%
- Population Pyknosed Nuclei (%) [1, 9]: 7% and 9%
- Population Tubulin-Different-Phenotype (%) [1, 9]: 22% and 18%
- Total Cell Count [1, 9]: 255 and 217
- Population Apoptotic (%) [2, 4]: 38% and 46%
- Population Fragmented Nuclei (%) [2, 4]: 3% and 2%
- Population Healthy Nuclei (%) [2, 4]: 82% and 85%
- Population Hoechst High Intensity Objects (%) [2, 4]: 8%
- Population Membrane Permeable-Phenotype (%) [2, 4]: 1%
- Population Mitochondria Different-Phenotype (%) [2, 4]: 17% and 15%
- Population Mitotic Cells (%) [2, 4]: 61% and 53%
- Population Normal (%) [2, 4]: 91%
- Population Pyknosed Nuclei (%) [2, 4]: 14% and 11%
- Population Tubulin-Different-Phenotype (%) [2, 4]: 59% and 53%
- Total Cell Count [2, 4]: 737 and 645
- Population Apoptotic (%) [2, 5]: 58% and 55%
- Population Fragmented Nuclei (%) [2, 5]: 4% and 5%
- Population Healthy Nuclei (%) [2, 5]: 83% and 79%
- Population Hoechst High Intensity Objects (%) [2, 5]: 8% and 9%
- Population Membrane Permeable-Phenotype (%) [2, 5]: 5% and 1%
- Population Mitochondria Different-Phenotype (%) [2, 5]: 28% and 20%
- Population Mitotic Cells (%) [2, 5]: 41% and 44%
- Population Normal (%) [2, 5]: 91% and 90%
- Population Pyknosed Nuclei (%) [2, 5]: 12% and 14%
- Population Tubulin-Different-Phenotype (%) [2, 5]: 81% and 72%
- Total Cell Count [2, 5]: 443 and 563
- Population Apoptotic (%) [2, 6]: 52% and 57%
- Population Fragmented Nuclei (%) [2, 6]: 10% and 6%
- Population Healthy Nuclei (%) [2, 6]: 77% and 82%
- Population Hoechst High Intensity Objects (%) [2, 6]: 7%
- Population Membrane Permeable-Phenotype (%) [2, 6]: 1% and 2%
- Population Mitochondria Different-Phenotype (%) [2, 6]: 6% and 4%
- Population Mitotic Cells (%) [2, 6]: 47% and 42%
- Population Normal (%) [2, 6]: 92%
- Population Pyknosed Nuclei (%) [2, 6]: 12% and 10%
- Population Tubulin-Different-Phenotype (%) [2, 6]: 32% and 28%
- Total Cell Count [2, 6]: 1141 and 1024
- Population Apoptotic (%) [2, 7]: 63% and 59%
- Population Fragmented Nuclei (%) [2, 7]: 8% and 7%
- Population Healthy Nuclei (%) [2, 7]: 83% and 84%
- Population Hoechst High Intensity Objects (%) [2, 7]: 9% and 11%
- Population Membrane Permeable-Phenotype (%) [2, 7]: 2% and 3%
- Population Mitochondria Different-Phenotype (%) [2, 7]: 16% and 8%
- Population Mitotic Cells (%) [2, 7]: 36% and 40%
- Population Normal (%) [2, 7]: 90% and 88%
- Population Pyknosed Nuclei (%) [2, 7]: 7% and 8%
- Population Tubulin-Different-Phenotype (%) [2, 7]: 72% and 40%
- Total Cell Count [2, 7]: 634 and 884
- Population Apoptotic (%) [2, 8]: 18% and 17%
- Population Fragmented Nuclei (%) [2, 8]: 17% and 11%
- Population Healthy Nuclei (%) [2, 8]: 80% and 85%
- Population Hoechst High Intensity Objects (%) [2, 8]: 9%
- Population Membrane Permeable-Phenotype (%) [2, 8]: 5% and 3%
- Population Mitochondria Different-Phenotype (%) [2, 8]: 0%
- Population Mitotic Cells (%) [2, 8]: 81% and 82%
- Population Normal (%) [2, 8]: 90%
- Population Pyknosed Nuclei (%) [2, 8]: 2%
- Population Tubulin-Different-Phenotype (%) [2, 8]: 14% and 11%
- Total Cell Count [2, 8]: 2886 and 2112
- Population Apoptotic (%) [2, 9]: 40% and 17%
- Population Fragmented Nuclei (%) [2, 9]: 15% and 12%
- Population Healthy Nuclei (%) [2, 9]: 80% and 84%
- Population Hoechst High Intensity Objects (%) [2, 9]: 11% and 7%
- Population Membrane Permeable-Phenotype (%) [2, 9]: 8% and 4%
- Population Mitochondria Different-Phenotype (%) [2, 9]: 1%
- Population Mitotic Cells (%) [2, 9]: 59% and 82%
- Population Normal (%) [2, 9]: 88% and 92%
- Population Pyknosed Nuclei (%) [2, 9]: 3%
- Population Tubulin-Different-Phenotype (%) [2, 9]: 36% and 20%
- Total Cell Count [2, 9]: 1535 and 2025
- Population Apoptotic (%) [3, 4]: 47% and 66%
- Population Fragmented Nuclei (%) [3, 4]: 4% and 8%
- Population Healthy Nuclei (%) [3, 4]: 87% and 84%
- Population Hoechst High Intensity Objects (%) [3, 4]: 0%
- Population Membrane Permeable-Phenotype (%) [3, 4]: 0%
- Population Mitochondria Different-Phenotype (%) [3, 4]: 0%
- Population Mitotic Cells (%) [3, 4]: 52% and 33%
- Population Normal (%) [3, 4]: 99% and 100%
- Population Pyknosed Nuclei (%) [3, 4]: 8% and 6%
- Population Tubulin-Different-Phenotype (%) [3, 4]: 94% and 44%
- Population Apoptotic (%) [3, 5]: 40% and 50%
- Population Fragmented Nuclei (%) [3, 5]: 5% and 12%
- Population Healthy Nuclei (%) [3, 5]: 88% and 75%
- Population Hoechst High Intensity Objects (%) [3, 5]: 0%
- Population Membrane Permeable-Phenotype (%) [3, 5]: 1% and 8%
- Population Mitochondria Different-Phenotype (%) [3, 5]: 1% and 0%
- Population Mitotic Cells (%) [3, 5]: 60% and 50%
- Population Normal (%) [3, 5]: 99% and 100%
- Population Pyknosed Nuclei (%) [3, 5]: 6% and 12%
- Population Tubulin-Different-Phenotype (%) [3, 5]: 62% and 37%
- Population Apoptotic (%) [3, 6]: 100% and 62%
- Population Fragmented Nuclei (%) [3, 6]: 6% and 1%
- Population Healthy Nuclei (%) [3, 6]: 91% and 90%
- Population Hoechst High Intensity Objects (%) [3, 6]: 0%
- Population Membrane Permeable-Phenotype (%) [3, 6]: 0%
- Population Mitochondria Different-Phenotype (%) [3, 6]: 0%
- Population Normal (%) [3, 6]: 100% and 99%
- Population Pyknosed Nuclei (%) [3, 6]: 2% and 7%
- Population Tubulin-Different-Phenotype (%) [3, 6]: 54% and 88%
- Population Apoptotic (%) [3, 7]: 42% and 80%
- Population Fragmented Nuclei (%) [3, 7]: 3% and 9%
- Population Healthy Nuclei (%) [3, 7]: 89% and 78%
- Population Hoechst High Intensity Objects (%) [3, 7]: 0%
- Population Membrane Permeable-Phenotype (%) [3, 7]: 1% and 3%
- Population Mitochondria Different-Phenotype (%) [3, 7]: 1% and 0%
- Population Mitotic Cells (%) [3, 7]: 57% and 20%
- Population Normal (%) [3, 7]: 99% and 100%
- Population Pyknosed Nuclei (%) [3, 7]: 6% and 12%
- Population Tubulin-Different-Phenotype (%) [3, 7]: 73% and 31%
- Population Apoptotic (%) [3, 8]: 54% and 34%
- Population Fragmented Nuclei (%) [3, 8]: 5% and 2%
- Population Healthy Nuclei (%) [3, 8]: 83% and 90%
- Population Hoechst High Intensity Objects (%) [3, 8]: 0%
- Population Membrane Permeable-Phenotype (%) [3, 8]: 0% and 1%
- Population Mitochondria Different-Phenotype (%) [3, 8]: 0%
- Population Mitotic Cells (%) [3, 8]: 45% and 65%
- Population Normal (%) [3, 8]: 100%
- Population Pyknosed Nuclei (%) [3, 8]: 11% and 7%
- Population Tubulin-Different-Phenotype (%) [3, 8]: 69% and 92%
- Population Apoptotic (%) [3, 9]: 50% and 52%
- Population Fragmented Nuclei (%) [3, 9]: 10% and 5%
- Population Healthy Nuclei (%) [3, 9]: 75% and 89%
- Population Hoechst High Intensity Objects (%) [3, 9]: 0%
- Population Membrane Permeable-Phenotype (%) [3, 9]: 1%
- Population Mitochondria Different-Phenotype (%) [3, 9]: 0%
- Population Mitotic Cells (%) [3, 9]: 50% and 47%
- Population Normal (%) [3, 9]: 100%
- Population Pyknosed Nuclei (%) [3, 9]: 13% and 5%
- Population Tubulin-Different-Phenotype (%) [3, 9]: 55% and 81%

— ChEMBL document CHEMBL5303300, “EUbOPEN Chemogenomics Library - Multiplex” (2023)
